Results as given in ChEMBL document CHEMBL5344453, “Selective Recognition of c-KIT 1 G-Quadruplex by Structural Tuning of Heteroaromatic Scaffolds and Side Chains” (ACS Med Chem Lett, 2024).

Assays:
Quadruplex DNA [1] = assay: Binding affinity to excessive G-quadruplex c-KIT1 5-FAM-GGGAGGGCGCTGGGAGGAGGG-TAMRA-3 (unknown origin) assessed as fold increase in fluorescence intensity at 1 uM incubated for 1 hr in dark condition by fluorescence spectroscopy assay relative to c-KIT2; assay type: nucleic-acid assay
Method in brief: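 Ligand (1.0 μM) titrated to saturation with increasing G-quadruplex in 100 mM Tris-KCl buffer, pH 7.4. The value is the ratio of the c-KIT 1 fold change in fluorescence intensity to the fold change obtained with VEGF or c-KIT 2.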

Calf thymus DNA = assay: Binding affinity to calf thymus ds DNA assessed as dissociation constant by fluorescence spectroscopy assay; assay type: nucleic-acid assay, Bos taurus
Method in brief: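 Fluorimetric titration of ligand held at 1.0 μM with increasing concentrations of G4 or dsDNA until saturation. Change in ligand fluorescence intensity was fitted for Kd. Run in 100 mM Tris-KCl buffer, pH 7.4.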

Quadruplex DNA [2] = assay: Stabilization of G-quadruplex h-TELO 5-FAM-TTGGGTTAGGGTTAGGGTTAGGGA-TAMRA-3 (unknown origin) assessed as change in melting temperature at 10 uM incubated for 1 hr in dark condition by FRET-based melting assay; assay type: nucleic-acid assay
Method in brief: (§1)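 FRET melting of dual-fluorophore (FAM/TAMRA) tagged G-quadruplex (200 nM) in 60 mM potassium cacodylate, pH 7.4. The screen used 1 μM ligand; dose series used 1, 3, 5, 7 and 10 μM. ΔTm was taken against the Tm of the same oligonucleotide without ligand.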

Quadruplex DNA [3] = assay: Binding affinity to G-quadruplex h-TELO 5-FAM-TTGGGTTAGGGTTAGGGTTAGGGA-TAMRA-3 (unknown origin) assessed as dissociation constant by measuring thermogram by isothermal titration calorimetry (ITC) assay; assay type: nucleic-acid assay
Method in brief: (§2)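 ITC of ligand binding to folded G4 in 100 mM Tris-KCl buffer, pH 7.4. Kd and stoichiometry were obtained from the isothermal heat curve and binding isotherm.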

K562 [4] = assay: Attenuation of proto-oncogene expression in human c-KIT-positive K562 cells assessed as reduction in BCL-2 oncogene expression at 3 uM measured after 24 hrs by qRT-PCR analysis relative to control; assay type: functional
Method in brief: (§3)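 K562 cells treated 24 h at two doses per ligand (3 and 6 μM, 5.5 and 11 μM; positive control 2 and 4 μM). c-KIT, c-MYC and BCL-2 mRNA measured by qRT-PCR and normalized to housekeeping gene 18s, relative to untreated control.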

[5] = Reduction of c-KIT oncogene expression in human K562 cells transfected with c-KIT plasmid construct assessed as reduction in luciferase expression at 3 uM measured after 36 hrs by luciferase reporter assay; assay type: functional
Method in brief: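 K562 cells were transfected with luciferase plasmids carrying the c-KIT, c-MYC or BCL-2 promoter G4. They were then treated with ligand (3 and 6 μM or 5.5 and 11 μM), and relative luciferase expression was measured.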

[6] = Induction of cell permeation in human c-KIT-positive K562 cell membrane assessed as fold increase in (G- quadruplex/antibody complex) BG4 foci at 3 uM measured after 24 hrs by immunofluorescence assay; assay type: functional
Method in brief: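 K562 cells were treated with ligand (3 or 5.5 μM) and immunostained with G4-specific antibody BG4. Nuclear BG4 foci were counted by confocal microscopy and expressed relative to untreated cells.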

K562 [7] = assay: Induction of apoptosis in human K562 cells assessed as apoptosis incubated for 24 hrs by FITC-Annexin V and PI based flow cytometry; assay type: functional, cell-based
Method in brief: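 K562 cells were treated with ligand (3 and 6 μM or 5.5 and 11 μM) and dual-stained with annexin V and PI. Early and late apoptotic populations were quantified by flow cytometry dot plot analysis.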

K562 [8] = assay: Induction of apoptosis in human K562 cells assessed as cell death at 3 uM incubated for 24 hrs by FITC-Annexin V and PI based flow cytometry relative to control; assay type: functional
Method in brief: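 K562 cells after ligand treatment dual-stained with annexin V and propidium iodide. Apoptotic cell populations (early and late) scored by flow cytometry dot plot analysis.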

Quadruplex DNA [9] = assay: Stabilization of calf thymus […] ds DNA 5-FAM-CAATCGGATCGAATTCGATCCGATTG-TAMRA-3 assessed as change in melting temperature at 1 uM incubated for 1 hr in dark condition by FRET-based melting assay; assay type: nucleic-acid assay; settings: Bos taurus
Method in brief: (§4)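 FRET melting of dual-fluorophore-tagged oligonucleotides (200 nM) in 60 mM potassium cacodylate buffer, pH 7.4, with ligand at 1 μM; ΔTm taken against the ligand-free oligonucleotide Tm as control.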

Quadruplex DNA [10] = assay: Stabilization of G-quadruplex c-KIT2 5-FAM-GGGCGGGCGCGAGGGAGGGG-TAMRA-3 (unknown origin) assessed as change in melting temperature at 1 uM incubated for 1 hr in dark condition by FRET-based melting assay; assay type: nucleic-acid assay; method in brief: as §4
Quadruplex DNA [11] = assay: Stabilization of G-quadruplex c-KIT2 5-FAM-GGGCGGGCGCGAGGGAGGGG-TAMRA-3 (unknown origin) assessed as change in melting temperature at 10 uM incubated for 1 hr in dark condition by FRET-based melting assay; assay type: nucleic-acid assay; method in brief: as §1
K562 [12] = assay: Attenuation of proto-oncogene expression in human c-KIT-positive K562 cells assessed as reduction in c-MYC oncogene expression at 3 uM measured after 24 hrs by qRT-PCR analysis relative to control; assay type: functional; method in brief: as §3
Quadruplex DNA [13] = assay: Binding affinity to G-quadruplex c-MYC 5-FAM-TGGGGAGGGTGGGGAGGGTGGGGAAGG-TAMRA-3 (unknown origin) assessed as dissociation constant by measuring thermogram by isothermal titration calorimetry (ITC) assay; assay type: nucleic-acid assay; method in brief: as §2
Quadruplex DNA [14] = assay: Stabilization of G-quadruplex BCL2 5-FAM-AGGGGCGGGCGCGGGAGGAAGGGGGCGGGAGCGGGGCTG-TAMRA-3 (unknown origin) assessed as change in melting temperature at 10 uM incubated for 1 hr in dark condition by FRET-based melting assay; assay type: nucleic-acid assay; method in brief: as §1
Quadruplex DNA [15] = assay: Stabilization of G-quadruplex BCL2 5-FAM-AGGGGCGGGCGCGGGAGGAAGGGGGCGGGAGCGGGGCTG-TAMRA-3 (unknown origin) assessed as change in melting temperature at 1 uM incubated for 1 hr in dark condition by FRET-based melting assay; assay type: nucleic-acid assay; method in brief: as §4
[16] = Cytotoxicity against HEK293 cells assessed as cell viability measured after 24 hrs by XTT formazan assay; assay type: toxicity, cell-based; settings: human
K562 [17] = assay: Attenuation of proto-oncogene expression in human c-KIT-positive K562 cells assessed as reduction in c-KIT oncogene expression at 6 uM measured after 24 hrs by qRT-PCR analysis relative to control; assay type: functional; method in brief: as §3
Quadruplex DNA [18] = assay: Binding affinity to excessive G-quadruplex c-KIT1 5-FAM-GGGAGGGCGCTGGGAGGAGGG-TAMRA-3 (unknown origin) assessed as fold increase in fluorescence intensity at 1 uM incubated for 1 hr in dark condition by fluorescence spectroscopy assay; assay type: nucleic-acid assay
Method in brief: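 Fluorimetric titration in 100 mM Tris-KCl buffer, pH 7.4. Ligand fixed at 1.0 μM and titrated with increasing concentrations of each G-quadruplex until fluorescence saturation. The fold increase in ligand fluorescence intensity was read, and Kd was derived from the titration plot.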

Quadruplex DNA [19] = assay: Stabilization of G-quadruplex VEGF 5-FAM-CGGGGCGGGCCGGGGGCGGGGT-TAMRA-3 (unknown origin) assessed as change in melting temperature at 10 uM incubated for 1 hr in dark condition by FRET-based melting assay; assay type: nucleic-acid assay; method in brief: as §1

Compound: CN(C)CCCNC(=O)c1ccc(-n2cc(-c3ccc4[nH]c5ccccc5c4c3)nn2)cc1
- fold change (FC) (Quadruplex DNA [1]): 3.2
- Kd (Calf thymus DNA): 4 µM
- ΔTm (Quadruplex DNA [2]): 20.3 °C
- Kd (Quadruplex DNA [3]): 17.4 µM
- inhibition at 3 µM (K562 [4]): 29%
- inhibition at 3 µM [5]: 22%
- fold change (FC) [6]: 5.4
- Activity (K562 [7]): Dose-Dependent Effect
- Activity (K562 [8]): 35%
- ΔTm (Quadruplex DNA [9]): 0.7 °C
- ΔTm (Quadruplex DNA [10]): 9.9 °C
- ΔTm (Quadruplex DNA [11]): 18.1 °C
- inhibition at 3 µM (K562 [12]): 15%
- Kd (Quadruplex DNA [13]): 6.2 µM
- ΔTm (Quadruplex DNA [14]): 12.1 °C
- ΔTm (Quadruplex DNA [15]): 2.2 °C
- IC50 at 24 h [16]: > 50 µM
- inhibition at 6 µM (K562 [17]): 73%
- fold change (FC) (Quadruplex DNA [18]): 5.2
- ΔTm (Quadruplex DNA [19]): 11.2 °C
